Laboratory results from PMC3553987 (Nucleic Acids Research, 2012).

Legend:
P-STAT1 = target: T1, P-STAT1 (Homo sapiens, UniProt P42224); experiment: TIRF-PBM: inhibition of P-STAT1 equilibrium binding to DNA array; settings: 20 µM compound, 50 nM P-STAT1
T1 sequence (P42224 1-750): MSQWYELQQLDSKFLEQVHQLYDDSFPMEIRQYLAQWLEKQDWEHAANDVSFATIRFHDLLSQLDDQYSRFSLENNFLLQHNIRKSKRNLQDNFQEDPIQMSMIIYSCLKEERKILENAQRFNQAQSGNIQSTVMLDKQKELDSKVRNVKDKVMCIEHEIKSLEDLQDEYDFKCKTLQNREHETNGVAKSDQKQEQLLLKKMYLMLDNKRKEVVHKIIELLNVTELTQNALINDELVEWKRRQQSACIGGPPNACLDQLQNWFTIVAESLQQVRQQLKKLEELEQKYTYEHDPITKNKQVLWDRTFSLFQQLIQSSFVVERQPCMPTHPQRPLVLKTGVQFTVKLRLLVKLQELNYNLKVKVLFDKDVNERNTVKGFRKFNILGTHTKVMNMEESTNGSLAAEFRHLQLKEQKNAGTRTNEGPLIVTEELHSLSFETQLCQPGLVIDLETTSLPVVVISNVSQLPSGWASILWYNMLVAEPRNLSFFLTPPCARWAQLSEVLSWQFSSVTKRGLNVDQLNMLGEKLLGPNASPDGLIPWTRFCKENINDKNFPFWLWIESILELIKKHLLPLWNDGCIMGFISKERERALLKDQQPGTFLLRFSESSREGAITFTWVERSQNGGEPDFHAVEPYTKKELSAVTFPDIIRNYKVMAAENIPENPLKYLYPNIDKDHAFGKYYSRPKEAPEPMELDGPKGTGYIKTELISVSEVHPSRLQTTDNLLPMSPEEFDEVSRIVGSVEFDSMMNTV
In short: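 Phosphorylated STAT1 (50 nM), amine-labelled with DyLight dyes, with test compound (20 μM final, from 5 mM DMSO stock). Flowed >30 min at 25°C over dsDNA hydrogel microarray; TIRF read, 20 s exposures. Intensities from 5–10 replicate spots, binned as GAS palindrome with 3-nt spacer, half-GAS, or absent/misspaced GAS.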

STAT3 = settings: STAT3, at this concentration (20 µM), in cells and in vivo; cited from earlier work
Myc/Max [1] = target: Myc/Max (Homo sapiens, UniProt P01106); experiment: TIRF-PBM: inhibition of Myc/Max equilibrium binding to DNA array; settings: 50 μM Mycro3, 10 nM Myc/Max
In short: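 DyLight-labelled Myc/Max (His-tagged c-Myc and Max expressed separately in E. coli, then denatured and renatured together) with test compound (5 mM DMSO stock, 50 μM final). Equilibrium intensity from 5–10 replicate spots; E-box consensus vs mutated/absent bins compared by two-tailed t-test with Welch's correction.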

Myc/Max [2] = settings: read-out: reported IC50; obtained with a cognate-binding site; cited from earlier work

Chain of Myc/Max (Homo sapiens, UniProt P01106) (P01106 whole entry): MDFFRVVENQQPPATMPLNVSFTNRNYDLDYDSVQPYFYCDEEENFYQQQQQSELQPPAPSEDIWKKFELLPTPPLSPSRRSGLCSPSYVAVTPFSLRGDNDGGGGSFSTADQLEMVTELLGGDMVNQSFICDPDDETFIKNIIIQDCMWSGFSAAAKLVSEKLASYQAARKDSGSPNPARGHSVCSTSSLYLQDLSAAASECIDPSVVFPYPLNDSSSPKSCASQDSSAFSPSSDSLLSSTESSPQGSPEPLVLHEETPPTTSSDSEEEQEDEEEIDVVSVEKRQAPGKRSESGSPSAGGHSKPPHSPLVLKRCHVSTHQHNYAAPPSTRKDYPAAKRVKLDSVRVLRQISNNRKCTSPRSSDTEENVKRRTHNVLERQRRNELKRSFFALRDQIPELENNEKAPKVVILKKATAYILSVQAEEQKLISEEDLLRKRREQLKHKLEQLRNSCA

Compound | adjusted binding intensity at 'Half Sites' (P-STAT1) | adjusted binding intensity at 'Poor Affinity' sites (P-STAT1) | average adjusted binding intensity at 'High Affinity' sites, % of the no-inhibitor control (P-STAT1) | fold reduction in binding at 'High Affinity' sites (P-STAT1) | DNA binding, % of normal activity (STAT3) | Myc/Max binding intensity at 'high affinity' sites, % signal (Myc/Max [1]) | Myc/Max binding signal at weaker affinity sites (Myc/Max [1]) | IC50 (Myc/Max [2])
CC(=O)c1cccc2c1C(=O)c1cccc(O)c1C2=O [LLL3] | 59.4 ± 15.5% | 42.4 ± 13.1% | 12.6 ± 4.9% | ~8 fold | ~40% | – | – | –
CCOC(=O)c1cnn(-c2ccccc2)c1NC(=O)c1cc2nc(-c3ccco3)cc(C(F)(F)Cl)n2n1 [Mycro3] | – | – | – | – | – | 68.5 ± 10.6% | 66.2 ± 23.7% | 40 ± 13 µM
